Several values for one entry are separate records, joined by “and”; a condition that tells them apart may be missing. Identical values can stand only once.
Test system: U2OS
Assay: Multiplex assay against U2OS
Format: toxicity, cell-based
Details: human
How it was run: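 Per cents of healthy-nucleus cells form the tubulin, mitochondrial-mass and membrane-permeability phenotype values. Live cells were stained at seeding with Hoechst33342, BioTracker Green Microtubule Cytoskeleton Dye, MitoTracker Red and Annexin V Alexa Fluor 680. After compound addition they were imaged on a CQ1 microscope at 37°C and 5% CO2, and CellPathfinder machine-learning gating split them into Hoechst high-intensity objects or normal cells, normal cells into healthy, pyknosed or fragmented nuclei, and pyknosed cells into mitotic or apoptotic.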

[1] = 12 h, 1 µM, compound concentration 1 uM
[2] = 12 h, 10 µM, compound concentration 10 uM
[3] = 24 h, 1 µM, compound concentration 1 uM
[4] = 24 h, 10 µM, compound concentration 10 uM
[5] = 48 h, 1 µM, compound concentration 1 uM
[6] = 48 h, 10 µM, compound concentration 10 uM

CC(C)CNc1nc(N2CCN(CC3CCCOC3)CC2)ncc1C(=O)NCc1ccccc1 (stereo not drawn)
Population Apoptotic (%) [1]: 35.29% and 54.55%
Population Fragmented Nuclei (%) [1]: 1.32% and 3.94%
Population Healthy Nuclei (%) [1]: 85.22% and 78.74%
Population Hoechst High Intensity Objects (%) [1]: 0%
Population Membrane Permeable-Phenotype (%) [1]: 0.93% and 5%
Population Mitotic Cells (%) [1]: 64.71% and 45.45%
Population Normal (%) [1]: 100%
Population Pyknosed Nuclei (%) [1]: 13.46% and 17.32%
Population Tubulin-Different-Phenotype (%) [1]: 3.1% and 1%
Total Cell Count [1]: 379 and 127
Population Apoptotic (%) [2]: 51.14% and 36.59%
Population Fragmented Nuclei (%) [2]: 1.76% and 7.28%
Population Healthy Nuclei (%) [2]: 72.35% and 65.56%
Population Hoechst High Intensity Objects (%) [2]: 0%
Population Membrane Permeable-Phenotype (%) [2]: 22.36% and 30.3%
Population Mitochondria Different-Phenotype (%) [2]: 72.36% and 89.9%
Population Mitotic Cells (%) [2]: 48.86% and 63.41%
Population Normal (%) [2]: 100%
Population Pyknosed Nuclei (%) [2]: 25.88% and 27.15%
Population Tubulin-Different-Phenotype (%) [2]: 97.15% and 94.95%
Total Cell Count [2]: 340 and 151
Population Apoptotic (%) [3]: 43.1% and 31.82%
Population Fragmented Nuclei (%) [3]: 1.29% and 7.91%
Population Healthy Nuclei (%) [3]: 86.27% and 76.26%
Population Hoechst High Intensity Objects (%) [3]: 0.21% and 0%
Population Membrane Permeable-Phenotype (%) [3]: 2.49% and 9.43%
Population Mitotic Cells (%) [3]: 56.9% and 68.18%
Population Normal (%) [3]: 99.79% and 100%
Population Pyknosed Nuclei (%) [3]: 12.45% and 15.83%
Population Tubulin-Different-Phenotype (%) [3]: 3.98% and 4.72%
Population Apoptotic (%) [4]: 71.3% and 64%
Population Fragmented Nuclei (%) [4]: 3.28% and 4.55%
Population Healthy Nuclei (%) [4]: 67.21% and 62.99%
Population Hoechst High Intensity Objects (%) [4]: 0%
Population Membrane Permeable-Phenotype (%) [4]: 17.07% and 18.56%
Population Mitochondria Different-Phenotype (%) [4]: 81.3% and 91.75%
Population Mitotic Cells (%) [4]: 28.7% and 36%
Population Normal (%) [4]: 100%
Population Pyknosed Nuclei (%) [4]: 29.51% and 32.47%
Population Tubulin-Different-Phenotype (%) [4]: 97.15% and 93.81%
Total Cell Count [4]: 366 and 154
Population Apoptotic (%) [5]: 58.06% and 46.43%
Population Fragmented Nuclei (%) [5]: 2.14% and 3.47%
Population Healthy Nuclei (%) [5]: 86.13% and 80.35%
Population Hoechst High Intensity Objects (%) [5]: 0%
Population Membrane Permeable-Phenotype (%) [5]: 1.02% and 4.32%
Population Mitotic Cells (%) [5]: 41.94% and 53.57%
Population Normal (%) [5]: 100%
Population Pyknosed Nuclei (%) [5]: 11.73% and 16.18%
Population Tubulin-Different-Phenotype (%) [5]: 2.64% and 6.47%
Population Apoptotic (%) [6]: 80.41% and 90%
Population Fragmented Nuclei (%) [6]: 7.04% and 6.08%
Population Healthy Nuclei (%) [6]: 55.78% and 60.14%
Population Hoechst High Intensity Objects (%) [6]: 0%
Population Membrane Permeable-Phenotype (%) [6]: 13.06% and 17.98%
Population Mitochondria Different-Phenotype (%) [6]: 79.28% and 93.26%
Population Mitotic Cells (%) [6]: 19.59% and 10%
Population Normal (%) [6]: 100%
Population Pyknosed Nuclei (%) [6]: 37.19% and 33.78%
Population Tubulin-Different-Phenotype (%) [6]: 96.4% and 88.76%
Total Cell Count [6]: 398 and 148

O=C1CSC(=O)N1C(CCc1ccncc1)COc1ccc(-c2cccc([N+](=O)[O-])c2)cc1 (stereo not drawn)
Population Apoptotic (%) [1]: 46.67% and 30.43%
Population Fragmented Nuclei (%) [1]: 1.68% and 1.25%
Population Healthy Nuclei (%) [1]: 91.11% and 84.38%
Population Hoechst High Intensity Objects (%) [1]: 0% and 0.62%
Population Membrane Permeable-Phenotype (%) [1]: 0.26% and 4.44%
Population Mitochondria Different-Phenotype (%) [1]: 0.26% and 9.63%
Population Mitotic Cells (%) [1]: 53.33% and 69.57%
Population Normal (%) [1]: 100% and 99.38%
Population Pyknosed Nuclei (%) [1]: 7.21% and 14.37%
Population Tubulin-Different-Phenotype (%) [1]: 1.58% and 2.22%
Total Cell Count [1]: 416 and 161
Population Apoptotic (%) [2]: 42.24% and 24.39%
Population Fragmented Nuclei (%) [2]: 2.2% and 3.42%
Population Healthy Nuclei (%) [2]: 69.51% and 68.49%
Population Hoechst High Intensity Objects (%) [2]: 0.24% and 0%
Population Membrane Permeable-Phenotype (%) [2]: 53.68% and 77%
Population Mitochondria Different-Phenotype (%) [2]: 42.11% and 86%
Population Mitotic Cells (%) [2]: 57.76% and 75.61%
Population Normal (%) [2]: 99.76% and 100%
Population Pyknosed Nuclei (%) [2]: 28.29% and 28.08%
Population Tubulin-Different-Phenotype (%) [2]: 96.84% and 85%
Total Cell Count [2]: 411 and 146
Population Apoptotic (%) [3]: 40.38% and 40%
Population Fragmented Nuclei (%) [3]: 0.93% and 1.52%
Population Healthy Nuclei (%) [3]: 89.44% and 80.81%
Population Hoechst High Intensity Objects (%) [3]: 0.18% and 0%
Population Membrane Permeable-Phenotype (%) [3]: 0.62% and 1.88%
Population Mitochondria Different-Phenotype (%) [3]: 0.41% and 10%
Population Mitotic Cells (%) [3]: 59.62% and 60%
Population Normal (%) [3]: 99.82% and 100%
Population Pyknosed Nuclei (%) [3]: 9.63% and 17.68%
Population Tubulin-Different-Phenotype (%) [3]: 1.45% and 0.62%
Total Cell Count [3]: 541 and 198
Population Apoptotic (%) [4]: 50% and 31.58%
Population Fragmented Nuclei (%) [4]: 2.96% and 3.38%
Population Healthy Nuclei (%) [4]: 68.34% and 70.95%
Population Hoechst High Intensity Objects (%) [4]: 0.23% and 0%
Population Membrane Permeable-Phenotype (%) [4]: 43% and 73.33%
Population Mitotic Cells (%) [4]: 50% and 68.42%
Population Normal (%) [4]: 99.77% and 100%
Population Pyknosed Nuclei (%) [4]: 28.7% and 25.68%
Population Tubulin-Different-Phenotype (%) [4]: 96.67% and 89.52%
Total Cell Count [4]: 440 and 148
Population Apoptotic (%) [5]: 43.9% and 44.68%
Population Fragmented Nuclei (%) [5]: 2.54% and 3.2%
Population Healthy Nuclei (%) [5]: 89.11% and 83.14%
Population Hoechst High Intensity Objects (%) [5]: 0%
Population Membrane Permeable-Phenotype (%) [5]: 1.6% and 1.75%
Population Mitochondria Different-Phenotype (%) [5]: 0.34% and 6.64%
Population Mitotic Cells (%) [5]: 56.1% and 55.32%
Population Normal (%) [5]: 100%
Population Pyknosed Nuclei (%) [5]: 8.34% and 13.66%
Population Tubulin-Different-Phenotype (%) [5]: 1.94% and 1.75%
Total Cell Count [5]: 983 and 344
Population Apoptotic (%) [6]: 60.54% and 58.93%
Population Fragmented Nuclei (%) [6]: 4.41% and 4.12%
Population Healthy Nuclei (%) [6]: 68.57% and 62.94%
Population Hoechst High Intensity Objects (%) [6]: 0.18% and 0%
Population Membrane Permeable-Phenotype (%) [6]: 31.1% and 67.29%
Population Mitotic Cells (%) [6]: 39.46% and 41.07%
Population Normal (%) [6]: 99.82% and 100%
Population Pyknosed Nuclei (%) [6]: 27.02% and 32.94%
Population Tubulin-Different-Phenotype (%) [6]: 82.84% and 74.77%

CCOC(=O)c1cnn(-c2ccc(NC(=O)C(Cl)=C(Cl)Cl)cc2)c1C(F)(F)F
Population Apoptotic (%) [1]: 35.29% and 57.89%
Population Fragmented Nuclei (%) [1]: 2.52% and 2.35%
Population Healthy Nuclei (%) [1]: 88.92% and 86.47%
Population Hoechst High Intensity Objects (%) [1]: 0%
Population Membrane Permeable-Phenotype (%) [1]: 0.57% and 2.72%
Population Mitochondria Different-Phenotype (%) [1]: 0.85% and 4.76%
Population Mitotic Cells (%) [1]: 64.71% and 42.11%
Population Normal (%) [1]: 100%
Population Pyknosed Nuclei (%) [1]: 8.56% and 11.18%
Population Tubulin-Different-Phenotype (%) [1]: 0.57% and 0%
Total Cell Count [1]: 397 and 170
Population Apoptotic (%) [2]: 21.96% and 33.6%
Population Fragmented Nuclei (%) [2]: 2.71% and 4.35%
Population Healthy Nuclei (%) [2]: 8.13% and 5.07%
Population Hoechst High Intensity Objects (%) [2]: 0%
Population Membrane Permeable-Phenotype (%) [2]: 11.11% and 28.57%
Population Mitotic Cells (%) [2]: 78.04% and 66.4%
Population Normal (%) [2]: 100%
Population Pyknosed Nuclei (%) [2]: 89.16% and 90.58%
Population Tubulin-Different-Phenotype (%) [2]: 25.93% and 14.29%
Total Cell Count [2]: 332 and 138
Population Apoptotic (%) [3]: 36.07% and 39.02%
Population Fragmented Nuclei (%) [3]: 1.33% and 1.84%
Population Healthy Nuclei (%) [3]: 87.12% and 79.26%
Population Hoechst High Intensity Objects (%) [3]: 0%
Population Membrane Permeable-Phenotype (%) [3]: 0.43% and 0.58%
Population Mitochondria Different-Phenotype (%) [3]: 0.43% and 4.07%
Population Mitotic Cells (%) [3]: 63.93% and 60.98%
Population Normal (%) [3]: 100%
Population Pyknosed Nuclei (%) [3]: 11.55% and 18.89%
Population Tubulin-Different-Phenotype (%) [3]: 0.22% and 0%
Total Cell Count [3]: 528 and 217
Population Apoptotic (%) [4]: 65.22% and 84.92%
Population Fragmented Nuclei (%) [4]: 3.27% and 2.76%
Population Healthy Nuclei (%) [4]: 7.74% and 10.34%
Population Hoechst High Intensity Objects (%) [4]: 0%
Population Membrane Permeable-Phenotype (%) [4]: 30.77% and 46.67%
Population Mitochondria Different-Phenotype (%) [4]: 0% and 13.33%
Population Mitotic Cells (%) [4]: 34.78% and 15.08%
Population Normal (%) [4]: 100%
Population Pyknosed Nuclei (%) [4]: 88.99% and 86.9%
Population Tubulin-Different-Phenotype (%) [4]: 57.69% and 60%
Total Cell Count [4]: 336 and 145
Population Apoptotic (%) [5]: 48.86% and 64.44%
Population Fragmented Nuclei (%) [5]: 5.03% and 2.12%
Population Healthy Nuclei (%) [5]: 85.95% and 84.24%
Population Hoechst High Intensity Objects (%) [5]: 0%
Population Membrane Permeable-Phenotype (%) [5]: 1.31% and 2.52%
Population Mitochondria Different-Phenotype (%) [5]: 0.12% and 2.16%
Population Mitotic Cells (%) [5]: 51.14% and 35.56%
Population Normal (%) [5]: 100%
Population Pyknosed Nuclei (%) [5]: 9.03% and 13.64%
Population Tubulin-Different-Phenotype (%) [5]: 1.07% and 1.44%
Total Cell Count [5]: 975 and 330
Population Apoptotic (%) [6]: 86.63% and 98.18%
Population Fragmented Nuclei (%) [6]: 2.51% and 10.64%
Population Healthy Nuclei (%) [6]: 38.87% and 50.35%
Population Hoechst High Intensity Objects (%) [6]: 0%
Population Membrane Permeable-Phenotype (%) [6]: 8.06% and 23.94%
Population Mitochondria Different-Phenotype (%) [6]: 11.29% and 15.49%
Population Normal (%) [6]: 100%
Population Pyknosed Nuclei (%) [6]: 58.62% and 39.01%
Population Tubulin-Different-Phenotype (%) [6]: 66.94% and 47.89%
Total Cell Count [6]: 319 and 141
